“And” between values parts separate entries of the source, which are not always exact repeats. Identical values can stand only once. Like-named read-outs stand apart in the source and are kept apart here.
Columns and labels:
Assay type in all cases: cell-based, Human
HCT-116 = experiment: MTT cytotoxicity assay in normoxia and hypoxia, HCT-116; conditions: for HCR = hypoxic cytotoxicity ratio IC50 (aerobic)/IC50 (hypoxic): HCT-116; for IC50: Homo sapiens
Summary of the method: (§1)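 MCF-7 and HCT-116 were grown in DMEM; NCI-H460 in RPMI 1640 plus 10 mM HEPES; all media had 10% FBS, pyruvate and 1.5 g/L bicarbonate. Cells were seeded at 20000/well and grown 24 h at 20% O2, 5% CO2, 37 °C. Serial compound concentrations were then given for 24 h in normoxia, or for 6 h hypoxia (3% O2) followed by 18 h normoxia. MTT was read at 545 nm. IC50 came from linear regression of % inhibition versus log concentration, and HCR = IC50 normoxia/IC50 hypoxia.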

NCI-H460 = experiment: MTT cytotoxicity assay in normoxia and hypoxia, NCI-H460; conditions: for IC50: Homo sapiens; for HCR = IC50 (aerobic)/IC50 (hypoxia): NCI-H460
Summary of the method: as §1

[1] = tested on: co-cultured HUVECs and fibroblasts; experiment: In vitro tube formation test; conditions: 2 μM, 11 days
Summary of the method: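 HUVECs were co-cultured with fibroblasts for 11 days in basal medium, solvent-control medium (0.2% DMSO), or solvent medium with test compound at 2 or 20 μM. Medium ± compound was renewed every 3 days, and suramin served as the kit positive control. HUVECs were stained with anti-CD31, and tube area, length, joints and paths were measured by image analyzer over 5 fields. Quadruplicate wells; mean ± SEM, n=4.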

HCT-116 cells [2] = experiment: Cell cycle assay by flow cytometry; conditions: for Sub-G1 (%) / G1 (%) / G2/M (%) / S (%): 24 h
[3] = tested on: caspase 3/7 in HCT-116 cells; experiment: Caspase 3/7 activity; conditions: 30 µM, 24 h; for level of active caspase 3/7: HCT-116, hypoxia, solvent control 7%; for effect on level of active caspase 3/7: HCT-116, normoxia
Summary of the method: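 HCT-116 cells were exposed to test compound at 30 µM for 24 h in normoxia or hypoxia. Cells were harvested, washed in PBS, centrifuged (350 g, 5 min) and stained with a FAM-FLICA caspase-3/7 inhibitor kit. Active caspase 3/7 was measured by flow cytometry. Data are mean ± SEM, n=3, compared with solvent control by one-way ANOVA with Tukey post hoc test.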

HCT-116 cells [4] = experiment: ROS analysis by flow cytometry
Summary of the method: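 HCT-116 cells were treated with test compound at 15 or 30 µM in normoxia or hypoxia (24 h per methods; legend states 18 h). They were stained with CM-H2DCFDA for 45 min, collected, and analysed on a FACSCalibur flow cytometer. Fluorescence was normalised to solvent control; mean ± SEM, n=3.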

[5] = tested on: γ-H2AX and cleaved PARP in HCT-116 cells; experiment: Dual-parameter γ-H2AX and cleaved PARP flow cytometry; conditions: 30 µM, 24 h
γ-H2AX in HCT-116 cells = experiment: Level of γ-H2AX by flow cytometry; conditions: 30 µM, 24 h
MCF-7 = experiment: MTT cytotoxicity assay in normoxia and hypoxia, MCF-7
Summary of the method: as §1

[6] = tested on: cleaved PARP in HCT-116 cells; experiment: Level of cleaved PARP by flow cytometry; conditions: HCT-116, hypoxia, 30 µM, 24 h
[7] = HCT-116, 24 h, read-out: Cytotoxicity (IC50) HCT-116 N
[8] = HCT-116, read-out: Cytotoxicity (IC50) HCT-116 H
[9] = HCT-116, read-out: Cytotoxicity (IC50), cell kill under hypoxia
[10] = NCI-H460, 24 h, read-out: Cytotoxicity (IC50) NCI-H460 N
[11] = NCI-H460, read-out: Cytotoxicity (IC50) NCI-H460 H

## NCCCCCNc1n[n+]([O-])c2ccccc2[n+]1[O-] [Compound 8d, N^1-(1,4-Dioxido-1,2,4-benzotriazine-3-yl)-1,5-pentanediamine]
HCT-116
  HCR = hypoxic cytotoxicity ratio IC50 (aerobic)/IC50 (hypoxic): 1.7
HCT-116; [7]
  IC50: 93.7 ± 20 µM
HCT-116; [8]
  IC50: 55.3 ± 7.5 µM
HCT-116; [9]
  IC50: 55.3 µM
NCI-H460; [10]
  IC50: 101 ± 38.9 µM
NCI-H460; [11]
  IC50: 83.4 ± 33.8 µM

## NCCCCCCNc1n[n+]([O-])c2ccccc2[n+]1[O-] [Compound 8e, N^1-(1,4-Dioxido-1,2,4-benzotriazin-3-yl)-1,6-hexanediamine]
HCT-116
  HCR = hypoxic cytotoxicity ratio IC50 (aerobic)/IC50 (hypoxic): 1.5
HCT-116; [7]
  IC50: 91.2 ± 16.2 µM
HCT-116; [8]
  IC50: 62.9 ± 11 µM
HCT-116; [9]
  IC50: 62.1 µM
NCI-H460; [10]
  IC50: 104 ± 15.1 µM
NCI-H460; [11]
  IC50: 68.7 ± 15.1 µM

## [O-][n+]1nc(NCCCCCCNc2n[n+]([O-])c3ccccc3[n+]2[O-])nc2ccccc21 [Compound 9e, 3-(6-(1-Oxido-1,2,4-benzotriazin-1-ium-3-yl)aminohexylamino)-1,2,4-benzotriazine-1,4-dioxide]
HCT-116; [7]
  IC50: > 30 µM
HCT-116; [8]
  IC50: > 30 µM
NCI-H460; [10]
  IC50: > 30 µM
NCI-H460; [11]
  IC50: > 30 µM

## [O-][n+]1nc(NCCCCCNc2n[n+]([O-])c3ccccc3[n+]2[O-])nc2ccccc21 [Compound 9d, 3-(5-(1-Oxido-1,2,4-benzotriazin-1-ium-3-yl)aminopentylamino)-1,2,4-benzotriazine-1,4-dioxide]
HCT-116; [7]
  IC50: > 30 µM
HCT-116; [8]
  IC50: > 30 µM
NCI-H460; [10]
  IC50: > 30 µM
NCI-H460; [11]
  IC50: > 30 µM

## NCCCCCCCCNc1n[n+]([O-])c2ccccc2[n+]1[O-] [Compound 8g, N^1-(1,4-Dioxido-1,2,4-benzotriazine-3-yl)-1,8-octanediamine]
HCT-116
  HCR = hypoxic cytotoxicity ratio IC50 (aerobic)/IC50 (hypoxic): 2.2
HCT-116; [7]
  IC50: 97 ± 8.7 µM
HCT-116; [8]
  IC50: 44.8 ± 6 µM
HCT-116; [9]
  IC50: 44.8 µM
NCI-H460; [10]
  IC50: 82.7 ± 20.4 µM
NCI-H460; [11]
  IC50: 45.8 ± 6.1 µM
[1]
  reduction of areas, lengths, paths and joints of tube formation: 31-40%

## 1,2,4-benzotriazine-1-oxide [Compound 1]
HCT-116 cells [2]; data not shown
  effect on HCT-116 cell cycle (G2/M accumulation): invalid

## [O-][n+]1nc(NCCCCNc2n[n+]([O-])c3ccccc3[n+]2[O-])nc2ccccc21 [Compound 9c, 3-(4-(1-Oxido-1,2,4-benzotriazin-1-ium-3-yl)aminobutylamino)-1,2,4-benzotriazine-1,4-dioxide]
HCT-116; [7]
  IC50: > 30 µM
HCT-116; [8]
  IC50: > 30 µM
NCI-H460; [10]
  IC50: > 30 µM
NCI-H460; [11]
  IC50: > 30 µM

## [O-][n+]1nc(NCCCCCCCCNc2n[n+]([O-])c3ccccc3[n+]2[O-])nc2ccccc21 [Compound 9g, 3-(8-(1-Oxido-1,2,4-benzotriazin-1-ium-3-yl)aminooctylamino)-1,2,4-benzotriazine-1,4-dioxide]
HCT-116; [7]
  IC50: > 30 µM
HCT-116; [8]
  IC50: > 30 µM
NCI-H460; [10]
  IC50: > 30 µM
NCI-H460; [11]
  IC50: > 30 µM

## [O-][n+]1nc(NCCCNc2n[n+]([O-])c3ccccc3[n+]2[O-])nc2ccccc21 [Compound 9b, 3-(3-(1-Oxido-1,2,4-benzotriazin-3-yl)aminopropylamino)-1,2,4-benzotriazine-1,4-dioxide]
HCT-116 cells [2]; HCT-116, hypoxia, 15 µM
  Sub-G1 (%): 4.3%
HCT-116 cells [2]; HCT-116, hypoxia, 30 µM
  G1 (%): 28.1±1.2%
  G2/M (%): 30.2±3.9%
  S (%): 29.3±4.7%
  Sub-G1 (%): 12.2% and 12.2±2.8%
HCT-116 cells [2]; HCT-116, normoxia, 15 µM
  Sub-G1 (%): ~2.8%
HCT-116 cells [2]; HCT-116, normoxia, 30 µM
  G1 (%): 35.0% and 35.0±5.1%
  G2/M (%): 48.0% and 48.0±1.9%
  S (%): 14.3±4.1%
  Sub-G1 (%): 2.1% and 2.1±0.1%
HCT-116; [7]
  IC50: 53.8 ± 4.7 µM
HCT-116; [8]
  IC50: 28.7 ± 6.7 µM
NCI-H460; [10]
  IC50: 44.6 ± 4.3 µM
NCI-H460; [11]
  IC50: 21.4 ± 4.8 µM
NCI-H460
  HCR = IC50 (aerobic)/IC50 (hypoxia): 2.1
[3]
  level of active caspase 3/7: ~23%
  effect on level of active caspase 3/7: no apparent effect
[1]
  reduction of areas, lengths, paths and joints of tube formation: 45-50%

## NCCCNc1n[n+]([O-])c2ccccc2[n+]1[O-] [Compound 8b, N^1-(1,4-Dioxido-1,2,4-benzotriazine-3-yl)-1,3-propanediamine]
HCT-116
  HCR = hypoxic cytotoxicity ratio IC50 (aerobic)/IC50 (hypoxic): 1.7
HCT-116; [7]
  IC50: 90.4 ± 3.5 µM
HCT-116; [8]
  IC50: 54.8 ± 8 µM
HCT-116; [9]
  IC50: 54.8 µM
NCI-H460; [10]
  IC50: 95.6 ± 33.9 µM
NCI-H460; [11]
  IC50: 79.5 ± 26.6 µM

## [O-][n+]1nc(NCCCCCCCNc2n[n+]([O-])c3ccccc3[n+]2[O-])nc2ccccc21 [Compound 9f, 3-(7-(1-Oxido-1,2,4-benzotriazin-1-ium-3-yl)aminoheptylamino)-1,2,4-benzotriazine-1,4-dioxide]
HCT-116; [7]
  IC50: > 30 µM
HCT-116; [8]
  IC50: > 30 µM
NCI-H460; [10]
  IC50: > 30 µM
NCI-H460; [11]
  IC50: > 30 µM

## NCCCCCCCNc1n[n+]([O-])c2ccccc2[n+]1[O-] [Compound 8f, N^1-(1,4-Dioxido-1,2,4-benzotriazine-3-yl)-1,7-heptanediamine]
HCT-116
  HCR = hypoxic cytotoxicity ratio IC50 (aerobic)/IC50 (hypoxic): 1.9
HCT-116; [7]
  IC50: 78.3 ± 4.9 µM
HCT-116; [8]
  IC50: 40.8 ± 4.3 µM
HCT-116; [9]
  IC50: 40.8 µM
NCI-H460; [10]
  IC50: 79.4 ± 22.6 µM
NCI-H460; [11]
  IC50: 42.8 ± 8.3 µM

## NCCNc1n[n+]([O-])c2ccccc2[n+]1[O-] [Compound 8a, N^1-(1,4-Dioxido-1,2,4-benzotriazine-3-yl)-1,2-ethanediamine]
HCT-116
  HCR = hypoxic cytotoxicity ratio IC50 (aerobic)/IC50 (hypoxic): 1.8
HCT-116; [7]
  IC50: 40.3 ± 14.6 µM
HCT-116; [8]
  IC50: 22.4 ± 9.7 µM
HCT-116; [9]
  IC50: 22.4 µM
NCI-H460; [10]
  IC50: 18.7 ± 2.7 µM
NCI-H460; [11]
  IC50: 10.1 ± 3.7 µM

## [O-][n+]1nc(NCCNc2n[n+]([O-])c3ccccc3[n+]2[O-])nc2ccccc21 [Compound 9a, 3-(2-(1-Oxido-1,2,4-benzotriazin-3-yl)aminoethylamino)-1,2,4-benzotriazine-1,4-dioxide]
HCT-116 cells [4]; HCT-116, hypoxia, 15 µM
  increase of ROS relative to control medium: 46 fold
HCT-116 cells [4]; HCT-116, hypoxia, 30 µM
  increase of ROS relative to control medium: 60 fold
HCT-116 cells [4]; HCT-116, normoxia, 15 µM
  increase of ROS relative to control medium: 3.4 fold
HCT-116 cells [4]; HCT-116, normoxia, 30 µM
  increase of ROS relative to control medium: 5.8 fold
HCT-116 cells [2]; HCT-116, hypoxia, 15 µM
  G1 (%): 26.2±3.7%
  G2/M (%): 31.4% and 31.4±3.2%
  S (%): 27.3±4.4%
  Sub-G1 (%): 13.1% and 13.1±1.7%
HCT-116 cells [2]; HCT-116, hypoxia, 30 µM
  G1 (%): 33.3±2.4%
  G2/M (%): 16.7% and 16.7±2.5%
  S (%): 25.8±3.8%
  Sub-G1 (%): 24.3% and 24.3±2.8%
HCT-116 cells [2]; HCT-116, normoxia, 15 µM
  G1 (%): 30.9±2.3%
  G2/M (%): 51.0% and 51.0±4.2%
  S (%): 15.0±5.5%
  Sub-G1 (%): 2.7±0.7%
HCT-116 cells [2]; HCT-116, normoxia, 30 µM
  G1 (%): 24.3±4.1%
  G2/M (%): 58.3% and 58.3±2.8%
  S (%): 12.9±5.2%
  Sub-G1 (%): 3.8% and 3.8±1.7%
HCT-116
  HCR = hypoxic cytotoxicity ratio IC50 (aerobic)/IC50 (hypoxic): 3.7
HCT-116; [7]
  IC50: 66.3 ± 16.5 µM
HCT-116; [8]
  IC50: 18.1 ± 2.6 µM
NCI-H460; [10]
  IC50: 43.7 ± 12.5 µM
NCI-H460; [11]
  IC50: 17.5 ± 4.3 µM
NCI-H460
  HCR = IC50 (aerobic)/IC50 (hypoxia): 2.5
[5]; HCT-116, hypoxia
  cells expressing both γ-H2AX and cleaved PARP (upper right quadrant): approximately 11%
[5]; HCT-116, normoxia
  cells expressing both γ-H2AX and cleaved PARP (upper right quadrant): 0.1%
γ-H2AX in HCT-116 cells; HCT-116, hypoxia, solvent control 4%
  expression of γ-H2AX: around 30%
γ-H2AX in HCT-116 cells; HCT-116, normoxia
  effect on expression of γ-H2AX: no significant effect
[3]
  level of active caspase 3/7: ~55%
  effect on level of active caspase 3/7: no apparent effect
MCF-7
  HCR = IC50 (aerobic)/IC50 (hypoxia): > 6.0
[1]
  reduction of areas, lengths, paths and joints of tube formation: 70-80%
[6]
  cleaved PARP: ~45%
